Data: article PMC7644900 (Heliyon, 2020)

Legend:
[1] = system: K. pneumonia (ATCC 13883); assay: Antibacterial broth-dilution MIC; assay type: cell-based, Klebsiella pneumonia
Procedure, shortened: (§1)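 Broth-dilution in 96-well plates against S. aureus ATCC 29213, B. cereus ATCC 10876, E. coli ATCC 22922, K. pneumoniae ATCC 13883 and P. aeruginosa. Test compound concentrations spanned 10–100 mM. CTAB served as positive control and DMSO as negative control. Activity was reported as minimum inhibitory concentration.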

[2] = target: T1, bovine serum albumin (BSA) (Bos taurus, UniProt P02769); assay: BSA steady state/intrinsic fluorescence quenching study; assay type: binding; conditions: 298 K; for bimolecular quenching constant Kq x 10^12: pH 7.4, τ0 10^−8 s; for Stern-Volmer constant Ksv x 10^4 / binding constant Ka: phosphate buffer pH 7.4
Procedure, shortened: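 BSA (10 μM stock) in phosphate buffer pH 7.4 in a 1.0 cm quartz cuvette at 298 K. Intrinsic fluorescence: excitation 295 nm, scan 300–400 nm, intensity read at 336 nm. Slits were 10 nm (excitation) and 5.0 nm (emission). Titrated with test compound stock (0.001 M) and read after each addition. Ksv and Kq were obtained from Stern-Volmer plots of F0/F versus quencher concentration.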

E. coli (ATCC 22922) = assay: Antibacterial broth-dilution MIC; assay type: cell-based, Escherichia coli
Procedure, shortened: as §1

HaCaT cells = assay: In-vitro cytotoxicity MTT assay; assay type: cell-based, human
Procedure, shortened: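 HaCaT cells in DMEM with FBS, glutamine and penicillin/streptomycin were seeded one day earlier and incubated 24 h. Exposed to test compound (20–1.25 mg/mL), 4% ethyl acetate blank or 20% DMSO control for 24 h at 37 °C, 5% CO2. Morphology was checked by microscopy. After PBS wash, MTT (1 mg/mL) was added for 2 h, dissolved in isopropanol and absorbance read. Mean of 3 wells, ≥3 independent experiments.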

B.cereus (ATCC 10876) = assay: Antibacterial broth-dilution MIC; assay type: cell-based, Bacillus cereus
Procedure, shortened: as §1

[3] = target: T1, bovine serum albumin (BSA); assay: Thermodynamic BSA binding studies; conditions: for ΔH (enthalpy change) / ΔS (entropy change): van't Hoff, 298-313 K
Procedure, shortened: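 BSA (10 μM) in phosphate buffer pH 7.4 in a 1.0 cm quartz cuvette. Excitation 295 nm, emission scanned 300–400 nm at 298, 308 and 313 K. Titrated with 15 μL of test compound. Binding constants were taken at each temperature, with ΔG = −RT lnKa. ΔH and ΔS were calculated from the Ka values across the three temperatures.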

[4] = Critical micelle concentration by pyrene fluorescence probe; assay type: physicochemical; conditions: 25 °C, pyrene as probe
Procedure, shortened: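 Pyrene probe (0.1 mM methanol stock) was dried in vials, then test compound solutions were added to give 1.6 μM final pyrene. Mixed on an orbital shaker for 24 h and measured at 298 K. Excitation 334 nm, emission 350–450 nm, slits 5.0/2.5 nm. CMC was taken from the plot of I1 (373 nm)/I3 (384 nm) versus concentration.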

S.aureus (ATCC 29213) = assay: Antibacterial broth-dilution MIC; assay type: cell-based, Staphylococcus aureus
Procedure, shortened: as §1

[5] = target: T1, bovine serum albumin (BSA); assay: Competitive BSA binding experiments using site markers warfarin and ibuprofen; conditions: 298 K
[6] = system: P. aeruginosa (ATCC 27853); assay: Antibacterial broth-dilution MIC; assay type: cell-based, Pseudomonas aeruginosa
Procedure, shortened: as §1

[7] = in the presence of Ibuprofen (site II marker)
[8] = in the presence of Warfarin (site I marker)

T1 sequence (P02769 25-607): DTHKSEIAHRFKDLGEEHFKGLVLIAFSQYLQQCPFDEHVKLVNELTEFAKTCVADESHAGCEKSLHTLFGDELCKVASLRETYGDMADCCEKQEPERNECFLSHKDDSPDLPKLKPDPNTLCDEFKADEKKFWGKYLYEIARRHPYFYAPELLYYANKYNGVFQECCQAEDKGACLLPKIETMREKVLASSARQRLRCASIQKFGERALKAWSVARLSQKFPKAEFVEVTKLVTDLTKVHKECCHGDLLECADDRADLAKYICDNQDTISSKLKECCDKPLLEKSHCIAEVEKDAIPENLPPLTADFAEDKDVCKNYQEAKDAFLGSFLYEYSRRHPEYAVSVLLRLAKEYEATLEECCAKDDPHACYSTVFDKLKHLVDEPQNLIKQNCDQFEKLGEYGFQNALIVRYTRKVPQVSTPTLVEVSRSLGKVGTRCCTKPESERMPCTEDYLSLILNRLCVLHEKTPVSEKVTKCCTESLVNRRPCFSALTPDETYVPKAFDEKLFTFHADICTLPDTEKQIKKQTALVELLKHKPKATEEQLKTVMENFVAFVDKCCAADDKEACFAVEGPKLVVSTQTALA

Compound	MIC ([1]; Gram-negative)	bimolecular quenching constant Kq x 10^12 [2]	Stern-Volmer constant Ksv x 10^4 [2]	binding constant Ka [2]	MIC (E. coli (ATCC 22922); Gram-negative)	% Cell Viability (HaCaT cells; 2.5, 24 h)	% Cell Viability (HaCaT cells; 5, 24 h)	% Cell Viability (HaCaT cells; 10, 24 h)	MIC (B.cereus (ATCC 10876); Gram-positive)	Ka ([3]; 298 K)	ln Ka ([3]; 298 K)	ΔG (free energy) ([3]; 298 K)	Ka ([3]; 308 K)	ln Ka ([3]; 308 K)	ΔG (free energy) ([3]; 308 K)	Ka ([3]; 313 K)	ln Ka ([3]; 313 K)	ΔG (free energy) ([3]; 313 K)	ΔH (enthalpy change) [3]	ΔS (entropy change) [3]	also measured
Dioctyl 2,2′-disulfanediyldibenzamide [Compound 1]	25300 µM	7.45 x 10^12 M^−1s^−1	7.45 x 10^4 M^−1	5470 M⁻¹	21400 µM	82.9%	62.6%	23.0%	3120 µM	5470 M⁻¹	8.61	-21.68 KJmol^−1	3250 M⁻¹	8.09	-18.73 KJmol^−1	461 M⁻¹	6.13	-17.26 KJmol^−1	-109.5 KJmol^−1	-294.7 Jmol^−1K^−1	% Cell Viability (HaCaT cells; 20, 24 h): 18.4%; cell death by changes in cell morphology (HaCaT cells; microscopy, 10 mg/ml (Figure 5)): considerable amount of cell death; CMC [4]: 0.163 mM; MIC (S.aureus (ATCC 29213); Gram-positive): 12500 µM; Ka ([5]; Blank (no site marker)): 5060 M⁻¹; Ka [5, 7]: 2110 M⁻¹; Ka [5, 8]: 4950 M⁻¹; MIC ([6]; Gram-negative): >15600 µM
CCCCCCCCCCCCCCCC[N+](C)(C)C [+ve control, Cetyltrimethylammonium bromide, reference compound]																					MIC ([1]; Klebsiella pneumoniae, ATCC13883): 10.7 µM; MIC (E. coli (ATCC 22922); Escherichia coli, ATCC22922): 686 µM; MIC (B.cereus (ATCC 10876); Bacillus cereus, ATCC10876): 12.3 µM; MIC (S.aureus (ATCC 29213); Staphylococcus aureus, ATCC29213): 15.2 µM; MIC ([6]; Pseudomonas aeruginosa, ATCC27853): 171 µM
Didecanoyl 2,2′-disulfanediyldibenzamide [Compound 2]	26300 µM	2.26 x 10^12 M^−1s^−1	2.26 x 10^4 M^−1	225000 M⁻¹	>25300 µM	100.0%	100.0%	63.7%	2530 µM	225000 M⁻¹	12.32	-30.60 KJmol^−1	3580 M⁻¹	8.18	-20.76 KJmol^−1	405 M⁻¹	6.00	-15.77 KJmol^−1	-325.26 KJmol^−1	-988.78 Jmol^−1K^−1	toxicity to the cells (in words) (HaCaT cells; at a concentration of <10 mg/ml): non-toxic; MIC (S.aureus (ATCC 29213); Gram-positive): 5400 µM; Ka ([5]; Blank (no site marker)): 429000 M⁻¹; Ka [5, 7]: 64600 M⁻¹; Ka [5, 8]: 15700 M⁻¹; MIC ([6]; Gram-negative): 25600 µM
